Assay: Inhibition of CK2 in rat liver
How it was run: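 Native CK2 purified from rat liver. Started with kinase, stopped at 10 min with orthophosphoric acid. Read by phosphocellulose filter binding and counting. Three independent experiments, values averaged.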

SMILES	IC50	Ki
O=c1cc(CCl)c2ccc(O)cc2o1	> 40 µM	
Cc1c(Br)c(=O)oc2c(Br)c(O)ccc12	0.1 µM	0.06 µM
O=C(O)/C=C/c1cc(Br)c(Br)c(Br)c1Br	0.11 µM	
Cc1c(Br)c(=O)oc2c(Br)c(O)c(O)cc12	2 µM	
COc1c(O)c(-c2ccnnc2)cc2ccc(=O)oc12	> 100 µM	
Cc1cc(=O)oc2cc(O)ccc12 [HYMECROMONE]	> 100 µM	
O=c1ccc2ccc(O)cc2o1 [UMBELLIFERONE]	> 100 µM	
Cc1c(Br)c(=O)oc2c(Br)c(N)ccc12	> 40 µM	
Cc1cc(=O)oc2cc(O)cc(O)c12 [5,7-DIHYDROXY-4-METHYLCOUMARIN]	35 µM	
CCOC(=O)c1cc2c(Br)cccc2oc1=O	118 µM	
Cc1cc(=O)oc2c(C)c(O)c([N+](=O)[O-])cc12	30 µM	
Cc1cc(=O)oc2cc3c([N+](=O)[O-])c(O)ccc3cc12	0.3 µM	
Cc1cc(=O)oc2c(C=O)c(O)ccc12	> 40 µM	
O=c1ccc2c(O)cc(O)cc2o1	35 µM	
Cc1c(Br)c(=O)oc2c(O)c(O)ccc12	10.5 µM	
Cc1c(Br)c(=O)oc2c(C=O)c(O)ccc12	3.3 µM	
COc1cc(O)cc2oc(=O)c(C)cc12	> 40 µM	
O=c1oc2c(O)c(O)cc3c(=O)oc4c(O)c(O)cc1c4c23 [ELLAGIC ACID]	0.04 µM	
O=c1c2c(O)cccc2oc2c([N+](=O)[O-])ccc(O)c12	0.4 µM	

Reference: ChEMBL document CHEMBL1142299, “Coumarin as attractive casein kinase 2 (CK2) inhibitor scaffold: an integrate approach to elucidate the putative binding motif and explain structure-activity relationships” (J Med Chem, 2008)
